{"data": "Published values pooled from the literature", "organism": "Trypanosoma brucei", "observed": "parasite growth", "note": "Compare with care: the assays were run in different laboratories."}
{"SMILES": "Cc1cc(C)c(C#N)c(NCC(O)c2ccc(F)cc2)n1 (stereo not drawn)", "method": "resazurin", "strain": "RHODESIENSE", "EC50": "7.86 µM"}
{"SMILES": "O=C(N/N=C/c1ccc([N+](=O)[O-])o1)c1cn(Cc2ccccc2)c2ccccc2c1=O", "method": "resazurin", "time": "72 h", "EC50": "0.57 µM"}
{"SMILES": "CCCCCC(=O)NC(Cc1ccc(N)cc1)C(=O)NC(Cc1ccc(N)cc1)C(=O)NC(CC(C)C)C(=O)C1(C)CO1 (stereo not drawn)", "method": "SYBR Green", "time": "72 h", "EC50": "< 0.5 µM"}
{"SMILES": "Cc1ccc(Cn2cc(C(=O)N/N=C/c3ccc([N+](=O)[O-])s3)c(=O)c3cc(Br)ccc32)cc1", "method": "resazurin", "time": "72 h", "EC50": "0.14 µM"}
{"SMILES": "N=C(N)c1ccc(OCCCCCOc2ccc(C(=N)N)cc2)cc1", "method": "SYBR Green", "strain": "RHODESIENSE", "EC50": "0.027 µM"}
{"SMILES": "O=c1c(O[C@@H]2O[C@H](CO)[C@@H](O)[C@H](O)[C@H]2O)c(-c2ccc(O)c(O)c2)oc2cc(O)cc(O)c12", "method": "resazurin", "time": "48 h", "EC50": "> 20 µM"}
{"SMILES": "Cc1cc(C)c(C#N)c(SCC(=O)c2ccccc2C)n1", "method": "resazurin", "EC50": "25.8 µM"}
{"SMILES": "CCCCCC(=O)NC(Cc1ccc(NC(=O)OC(C)(C)C)cc1)C(=O)NC(Cc1ccc(NC(=O)OC(C)(C)C)cc1)C(=O)NC(CC(C)C)C(=O)C1(C)CO1 (stereo not drawn)", "method": "SYBR Green", "time": "72 h", "EC50": "0.465 µM"}
{"SMILES": "Cc1ccc(Cn2cc(C(=O)N/N=C/c3ccc([N+](=O)[O-])s3)c(=O)c3cc(Cl)c(Cl)cc32)cc1", "method": "resazurin", "time": "72 h", "EC50": "> 4 µM"}
{"SMILES": "COc1cc(C)c(C#N)c(SCC(=O)c2ccccc2)n1", "method": "resazurin", "strain": "RHODESIENSE", "EC50": "32.9 µM"}
{"SMILES": "COc1ccc2c(c1)c(=O)c(C(=O)NN)cn2Cc1ccc(C)cc1", "method": "resazurin", "time": "72 h", "EC50": "> 4 µM"}
{"SMILES": "Cc1cc(C)c(C#N)c(SCC(=O)c2ccccc2O)n1", "method": "resazurin", "EC50": "> 64 µM"}
